Test results from ChEMBL document CHEMBL1129624, “10-substituted 11-oxygenated (R)-aporphines: synthesis, pharmacology, and modeling of 5-HT1A receptor interactions” (J Med Chem, 1996).

Assays:
D(1A) dopamine receptor [1] = biological target: T1, D(1A) dopamine receptor (Rattus norvegicus, UniProt P18901); test: In vitro affinity at Dopamine receptor D1 of rat striatum by [3H]SCH-23390 displacement.; type: tissue-based
D(2) dopamine receptor [2] = biological target: T2, D(2) dopamine receptor (Homo sapiens, UniProt P14416); test: In vitro affinity at human cloned Dopamine receptor D2A by [3H]-raclopride displacement.
T2 sequence (P14416 whole entry): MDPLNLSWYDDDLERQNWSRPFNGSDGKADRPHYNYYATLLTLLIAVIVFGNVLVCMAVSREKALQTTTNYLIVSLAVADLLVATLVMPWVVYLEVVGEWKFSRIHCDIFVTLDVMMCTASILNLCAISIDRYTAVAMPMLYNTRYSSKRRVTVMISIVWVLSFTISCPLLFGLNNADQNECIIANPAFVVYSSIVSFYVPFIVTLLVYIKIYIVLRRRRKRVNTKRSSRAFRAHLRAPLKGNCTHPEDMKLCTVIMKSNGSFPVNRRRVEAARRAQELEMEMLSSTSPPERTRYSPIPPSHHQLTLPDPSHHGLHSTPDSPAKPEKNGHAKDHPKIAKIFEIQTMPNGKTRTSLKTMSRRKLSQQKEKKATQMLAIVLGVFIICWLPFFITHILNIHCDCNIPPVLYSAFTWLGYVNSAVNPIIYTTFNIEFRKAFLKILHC

[3] = biological target: T3, 5-hydroxytryptamine receptor 1A (Rattus norvegicus, UniProt P19327); test: In vitro affinity at 5-hydroxytryptamine 1A receptor of rat hippocampus by [3H]8-OH-DPAT displacement.; type: tissue-based
T3 sequence (P19327 whole entry): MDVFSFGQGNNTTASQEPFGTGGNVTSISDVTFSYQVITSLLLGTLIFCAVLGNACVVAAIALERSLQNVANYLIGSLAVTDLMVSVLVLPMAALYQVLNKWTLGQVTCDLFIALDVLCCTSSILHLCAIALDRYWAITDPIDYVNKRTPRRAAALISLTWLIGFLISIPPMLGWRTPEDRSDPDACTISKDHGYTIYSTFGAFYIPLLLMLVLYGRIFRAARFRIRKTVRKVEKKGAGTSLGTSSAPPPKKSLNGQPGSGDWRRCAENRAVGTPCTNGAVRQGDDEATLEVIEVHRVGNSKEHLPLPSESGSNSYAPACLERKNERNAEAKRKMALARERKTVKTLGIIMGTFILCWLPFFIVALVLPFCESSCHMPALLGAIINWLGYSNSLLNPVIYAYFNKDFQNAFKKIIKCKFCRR
Procedure, shortened: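 Incubation in 50 mM Tris–HCl pH 7.4 containing 2.0 mM CaCl2, 1.0 mM MgCl2, 1.0 mM MnCl2 and 5.7 mM ascorbic acid, 45 min at 37 °C. Nonspecific binding defined with 100 μM 5-HT·HCl. Otherwise run as in an earlier report.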

Rattus norvegicus [4] = test: In vivo effects of single doses on dihydroxyphenylalanine (DOPA) accumulation following decarboxylase inhibition was investigated on limbic forebrain of reserpine-pretreated rats.; type: functional, Limbic system
Procedure, shortened: (§1)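 Rats pretreated with reserpine (5 mg/kg sc) 18–20 h before. Single sc doses of test agent in saline, sometimes with a few drops of glacial HOAc. Decarboxylase then blocked with NSD1015 (117 mg/kg sc). DOPA and 5-HTP measured in dissected brain regions by HPLC with electrochemical detection. Values given as percent of saline controls, n = 2–4. Statistics by one-way ANOVA with Fisher's PLSD.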

Rattus norvegicus [5] = test: In vivo effects on dihydroxyphenylalanine (DOPA) accumulation following decarboxylase inhibition was tested on cortex of reserpine-pretreated rats; type: functional; procedure, shortened: as §1
Rattus norvegicus [6] = test: In vivo effects on dihydroxyphenylalanine (DOPA) accumulation following decarboxylase inhibition was tested on striatum of reserpine-pretreated rats.; type: functional; procedure, shortened: as §1
Rattus norvegicus [7] = test: In vivo effects on 5-hydroxytryptophan (5-HTP) accumulation following decarboxylase inhibition was tested on cortex of reserpine-pretreated rats.; type: functional; procedure, shortened: as §1
Rattus norvegicus [8] = test: In vivo effect on 5-hydroxytryptophan (5-HTP) accumulation following decarboxylase inhibition was investigated on striatum of reserpine-pretreated rats.; type: functional; procedure, shortened: as §1
Rattus norvegicus [9] = test: In vivo effect on 5-hydroxytryptophan (5-HTP) accumulation following decarboxylase inhibition was tested on limbic forebrain of reserpine-pretreated rats.; type: functional, Limbic system; procedure, shortened: as §1
D(2) dopamine receptor [10] = biological target: T2, D(2) dopamine receptor; test: In vitro affinity at human cloned Dopamine receptor D2A by [3H]raclopride displacement.
D(1A) dopamine receptor [11] = biological target: T1, D(1A) dopamine receptor; test: In vitro affinity at Dopamine receptor D1 of rat striatum by [3H]SCH-23,390 displacement.; type: tissue-based
Rattus norvegicus [12] = test: In vivo effect on dihydroxyphenylalanine (DOPA) accumulation following decarboxylase inhibition was tested on cortex of reserpine-pretreated rats; type: functional; procedure, shortened: as §1
Rattus norvegicus [13] = test: In vivo effect on dihydroxyphenylalanine (DOPA) accumulation following decarboxylase inhibition was tested on striatum of reserpine-pretreated rats.; type: functional; procedure, shortened: as §1

T1 sequence (P18901 whole entry): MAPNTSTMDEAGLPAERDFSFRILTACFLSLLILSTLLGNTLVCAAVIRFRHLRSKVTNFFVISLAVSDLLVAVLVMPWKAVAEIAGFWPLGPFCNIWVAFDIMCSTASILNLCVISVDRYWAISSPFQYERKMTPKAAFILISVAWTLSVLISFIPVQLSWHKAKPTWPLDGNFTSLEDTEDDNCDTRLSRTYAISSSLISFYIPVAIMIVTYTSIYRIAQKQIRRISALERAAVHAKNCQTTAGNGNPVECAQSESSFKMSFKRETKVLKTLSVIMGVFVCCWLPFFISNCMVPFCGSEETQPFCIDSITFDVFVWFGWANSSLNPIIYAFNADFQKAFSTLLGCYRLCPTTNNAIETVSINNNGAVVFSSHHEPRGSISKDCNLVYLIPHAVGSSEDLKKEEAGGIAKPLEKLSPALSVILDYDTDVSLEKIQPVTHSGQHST

| Structure (SMILES) | Ki (D(1A) dopamine receptor [1]) | Ki (D(2) dopamine receptor [2]) | Ki [3] | further results |
| --- | --- | --- | --- | --- |
| CCc1ccc2c(c1O)-c1cccc3c1[C@@H](C2)N(C)CC3 | 782 nM | 2050 nM | 9.2 nM | – |
| Cc1ccc2c(c1O)-c1cccc3c1[C@@H](C2)NCC3 | 23800 nM | > 10000 nM | 3.2 nM | Accumulation (Rattus norvegicus [4]): 85; Accumulation (Rattus norvegicus [5]): 93; Accumulation (Rattus norvegicus [6]): 78; Accumulation (Rattus norvegicus [7]): 40; Accumulation (Rattus norvegicus [8]): 47; Accumulation (Rattus norvegicus [9]): 37 |
| COc1c(C)ccc2c1-c1cccc3c1[C@@H](C2)NCC3 | – | – | 12.6 nM | Ki (D(2) dopamine receptor [10]): 4710 nM; Ki (D(1A) dopamine receptor [11]): > 5 µM |
| CCCN1CCc2cccc3c2[C@H]1Cc1ccc(C)c(OC)c1-3 | > 2000 nM | 238 nM | 10.8 nM | – |
| COc1c(-c2ccco2)ccc2c1-c1cccc3c1[C@@H](C2)N(C)CC3 | – | – | 995 nM | Ki (D(2) dopamine receptor [10]): 582 nM; Ki (D(1A) dopamine receptor [11]): 14 µM |
| COc1c(C)ccc2c1-c1cccc3c1[C@@H](C2)N(Cc1ccccc1)CC3 | – | – | – | Ki (D(2) dopamine receptor [10]): > 5000 nM; Ki (D(1A) dopamine receptor [11]): > 5 µM |
| CN1CCc2cccc3c2[C@H]1Cc1ccc(-c2ccccc2)c(O)c1-3 | 9400 nM | > 1000 nM | 1090 nM | – |
| CCCN1CCc2cccc3c2[C@H]1Cc1ccc(C)c(O)c1-3 | > 2000 nM | 249 nM | 12.3 nM | Accumulation (Rattus norvegicus [4]): 81; Accumulation (Rattus norvegicus [5]): 116; Accumulation (Rattus norvegicus [6]): 72; Accumulation (Rattus norvegicus [7]): 102; Accumulation (Rattus norvegicus [8]): 104; Accumulation (Rattus norvegicus [9]): 104 |
| CCCN1CCc2cccc3c2[C@H]1Cc1ccc(OS(=O)(=O)C(F)(F)F)c(OC)c1-3 | > 2000 nM | 403 nM | 3300 nM | – |
| COc1c(C(C)=O)ccc2c1-c1cccc3c1[C@@H](C2)N(C)CC3 | – | – | 150 nM | Ki (D(2) dopamine receptor [10]): 2980 nM; Ki (D(1A) dopamine receptor [11]): 4.82 µM |
| CC(=O)c1ccc2c(c1O)-c1cccc3c1[C@@H](C2)N(C)CC3 | 4620 nM | 2760 nM | – | – |
| CCc1ccc2c(c1OC)-c1cccc3c1[C@@H](C2)N(C)CC3 | 1030 nM | 411 nM | 17.5 nM | – |
| C=Cc1ccc2c(c1OC)-c1cccc3c1[C@@H](C2)N(C)CC3 | – | – | 108 nM | Ki (D(2) dopamine receptor [10]): 1750 nM; Ki (D(1A) dopamine receptor [11]): 1.44 µM |
| COc1c(C)ccc2c1-c1cccc3c1[C@@H](C2)N(C)CC3 | 393 nM | 248 nM | 7.5 nM | – |
| COc1c(C)ccc2c1-c1cccc3c1[C@@H](C2)N(C(C)C)CC3 | > 5000 nM | > 1000 nM | 640 nM | – |
| Cc1ccc2c(c1O)-c1cccc3c1[C@@H](C2)N(Cc1ccccc1)CC3 | > 5000 nM | > 1000 nM | 772 nM | – |
| COc1c(OS(=O)(=O)C(F)(F)F)ccc2c1-c1cccc3c1[C@@H](C2)N(C)CC3 | > 2000 nM | 1040 nM | 1620 nM | – |
| Cc1ccc2c(c1O)-c1cccc3c1[C@@H](C2)N(C(C)C)CC3 | > 10000 nM | > 1000 nM | 241 nM | – |
| Cc1ccc2c(c1O)-c1cccc3c1[C@@H](C2)N(C)CC3 | – | – | – | Accumulation (Rattus norvegicus [12]): 100; Accumulation (Rattus norvegicus [4]): 84; Accumulation (Rattus norvegicus [13]): 90; Accumulation (Rattus norvegicus [7]): 72; Accumulation (Rattus norvegicus [8]): 70; Accumulation (Rattus norvegicus [9]): 58 |
